Laboratory results: ChEMBL document CHEMBL1649165, “Activity profile in vitro of micafungin against Spanish clinical isolates of common and emerging species of yeasts and molds” (2009)
≈ marks a conversion by molar mass, not a printed value.

Assays:
Format in all cases: functional
[1] = system: Scopulariopsis brevicaulis; assay: Antimicrobial activity against Scopulariopsis brevicaulis by broth microdilution method
Outline: (§1)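 Filamentous fungus clinical isolates tested by the AFST-EUCAST reference broth microdilution method for moulds. For echinocandins, the endpoint was the minimum effective concentration: the lowest drug concentration giving aberrant hyphal growth, read with an inverted microscope.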

Lewia infectoria = assay: Antimicrobial activity against Alternaria infectoria by broth microdilution method
Outline: (§2)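 Clinical mould isolates, tested by broth microdilution using the AFST-EUCAST reference method for filamentous fungi. For echinocandins, the endpoint was the minimum effective concentration: the lowest drug concentration giving aberrant hyphal growth, read with an inverted microscope.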

[2] = Antimicrobial activity against Rhizopus microsporus by broth microdilution method; outline: as §1
Lichtheimia corymbifera = assay: Antimicrobial activity against Mycocladus corymbiferus by broth microdilution method; outline: as §1
Candida orthopsilosis = assay: Antimicrobial activity against Candida orthopsilosis by broth microdilution method; details: Lodderomyces orthopsilosis
Outline: (§3)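 Clinical isolates from human patients, tested by broth microdilution using the AFST-EUCAST reference procedure for fermentative yeasts. The MIC was read per that reference method.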

[3] = system: Cunninghamella bertholletiae; assay: Antimicrobial activity against Cunninghamella bertholletiae by broth microdilution method; outline: as §2
Clavispora lusitaniae = assay: Antimicrobial activity against Candida lusitaniae by broth microdilution method; outline: as §3
Aspergillus glaucus = assay: Antimicrobial activity against Aspergillus glaucus by broth microdilution method; outline: as §2
Rhizopus arrhizus = assay: Antimicrobial activity against Rhizopus oryzae by broth microdilution method; outline: as §1
[4] = system: Meyerozyma guilliermondii; assay: Antimicrobial activity against Candida guilliermondii by broth microdilution method; outline: as §3
[5] = system: Kazachstania pintolopesii; assay: Antimicrobial activity against Candida pintolopesii by broth microdilution method; details: Arxiozyma pintolopesii; outline: as §3
Geotrichum candidum = assay: Antimicrobial activity against Galactomyces geotrichum by broth microdilution method
Beauveria bassiana = assay: Antimicrobial activity against Beauveria bassiana by broth microdilution method; outline: as §2
Ustilago = assay: Antimicrobial activity against Ustilago spp by broth microdilution method
Fusarium equiseti = assay: Antimicrobial activity against Fusarium equiseti by broth microdilution method; outline: as §2
Candida parapsilosis = assay: Antimicrobial activity against Candida parapsilosis by broth microdilution method; details: Lodderomyces parapsilosis; outline: as §3
[6] = system: Cladophialophora bantiana; assay: Antimicrobial activity against Cladophialophora bantiana by broth microdilution method; outline: as §2
Exophiala dermatitidis = assay: Antimicrobial activity against Exophiala dermatitidis by broth microdilution method
Rhizomucor = assay: Antimicrobial activity against Rhizomucor spp.by broth microdilution method; outline: as §1
Aspergillus ustus = assay: Antimicrobial activity against Aspergillus ustus by broth microdilution method; outline: as §2
Pichia kudriavzevii = assay: Antimicrobial activity against Candida krusei by broth microdilution method; outline: as §3
Aspergillus versicolor = assay: Antimicrobial activity against Aspergillus versicolor by broth microdilution method; outline: as §2
Aspergillus nidulans = assay: Antimicrobial activity against Aspergillus nidulans by broth microdilution method; outline: as §2
Trichosporon inkin = assay: Antimicrobial activity against Trichosporon inkin by broth microdilution method
Outline: (§4)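 Nonfermentative yeast clinical isolates (Rhodotorula, Trichosporon) tested by broth microdilution. The EUCAST yeast recommendations were followed strictly, with one minor modification to improve growth. MIC was read as the endpoint.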

Hortaea werneckii = assay: Antimicrobial activity against Hortaea werneckii by broth microdilution method
Debaryomyces hansenii = assay: Antimicrobial activity against Candida famata by broth microdilution method; outline: as §3
Fusarium solani = assay: Antimicrobial activity against Fusarium solani by broth microdilution method; outline: as §1
Lomentospora prolificans = assay: Antimicrobial activity against Scedosporium prolificans by broth microdilution method; outline: as §1
[7] = Antimicrobial activity against Hormographiella aspergillata by broth microdilution method; details: Coprinopsis cinerea; outline: as §1
Trichosporon ovoides = assay: Antimicrobial activity against Trichosporon ovoides by broth microdilution method; outline: as §4
Phialemonium curvatum = assay: Antimicrobial activity against Phialemonium curvatum by broth microdilution method; details: Thyridium curvatum; outline: as §1
Saksenaea vasiformis = assay: Antimicrobial activity against Saksenaea vasiformis by broth microdilution method; outline: as §1
Rhodotorula glutinis = assay: Antimicrobial activity against Rhodotorula glutinis by broth microdilution method; outline: as §4
Exophiala jeanselmei = assay: Antimicrobial activity against Exophiala jeanselmei by broth microdilution method
Fusarium oxysporum = assay: Antimicrobial activity against Fusarium oxysporum by broth microdilution method; outline: as §2
Neurospora sitophila = assay: Antimicrobial activity against Chrysonilia sitophila by broth microdilution method; outline: as §2
[8] = system: Cryptococcus deneoformans; assay: Antimicrobial activity against Cryptococcus neoformans var. neoformans by broth microdilution method
Outline: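 Clinical isolates of nonfermentative yeasts, tested by broth microdilution following EUCAST recommendations. The only change from that method was a minor modification to improve growth.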

Aureobasidium pullulans = assay: Antimicrobial activity against Aureobasidium pullulans by broth microdilution method
Rhodotorula mucilaginosa = assay: Antimicrobial activity against Rhodotorula mucilaginosa by broth microdilution method; outline: as §4
Cladosporium = assay: Antimicrobial activity against Cladosporium spp. by broth microdilution method; outline: as §2
Candida metapsilosis = assay: Antimicrobial activity against Candida metapsilosis by broth microdilution method; details: Lodderomyces metapsilosis; outline: as §3

Compound: C[C@@H](c1ncncc1F)[C@](O)(Cn1cncn1)c1ccc(F)cc1F [VORICONAZOLE]
- MIC50 [1]: 4 mg/L (≈ 11.5 µM)
- MIC90 [1]: > 8 mg/L
- MIC50 (Lewia infectoria): 2 mg/L (≈ 5.73 µM)
- MIC90 (Lewia infectoria): > 8 mg/L
- MIC50 [2]: > 8 mg/L
- MIC90 [2]: > 8 mg/L
- MIC50 (Lichtheimia corymbifera): > 8 mg/L
- MIC90 (Lichtheimia corymbifera): > 8 mg/L
- MIC50 (Candida orthopsilosis): 0.12 mg/L (≈ 0.344 µM)
- MIC90 (Candida orthopsilosis): > 8 mg/L
- MIC50 [3]: > 8 mg/L
- MIC90 [3]: > 8 mg/L
- MIC50 (Clavispora lusitaniae): 0.02 mg/L (≈ 0.0573 µM)
- MIC90 (Clavispora lusitaniae): 0.02 mg/L (≈ 0.0573 µM)
- MIC50 (Aspergillus glaucus): 0.25 mg/L (≈ 0.716 µM)
- MIC90 (Aspergillus glaucus): > 8 mg/L
- MIC50 (Rhizopus arrhizus): > 8 mg/L
- MIC90 (Rhizopus arrhizus): > 8 mg/L
- MIC50 [4]: 0.12 mg/L (≈ 0.344 µM)
- MIC90 [4]: > 8 mg/L
- MIC50 [5]: 0.12 mg/L (≈ 0.344 µM)
- MIC90 [5]: > 8 mg/L
- MIC50 (Geotrichum candidum): 0.5 mg/L (≈ 1.43 µM)
- MIC90 (Geotrichum candidum): 1 mg/L (≈ 2.86 µM)
- MIC50 (Beauveria bassiana): 4 mg/L (≈ 11.5 µM)
- MIC90 (Beauveria bassiana): > 8 mg/L
- MIC50 (Ustilago): 0.5 mg/L (≈ 1.43 µM)
- MIC90 (Ustilago): > 8 mg/L
- MIC50 (Fusarium equiseti): 4 mg/L (≈ 11.5 µM)
- MIC90 (Fusarium equiseti): > 8 mg/L
- MIC50 (Candida parapsilosis): 0.02 mg/L (≈ 0.0573 µM)
- MIC90 (Candida parapsilosis): 0.02 mg/L (≈ 0.0573 µM)
- MIC50 [6]: 0.06 mg/L (≈ 0.172 µM)
- MIC90 [6]: > 8 mg/L
- MIC50 (Exophiala dermatitidis): 0.06 mg/L (≈ 0.172 µM)
- MIC90 (Exophiala dermatitidis): > 8 mg/L
- MIC50 (Rhizomucor): > 8 mg/L
- MIC90 (Rhizomucor): > 8 mg/L
- MIC50 (Aspergillus ustus): 0.25 mg/L (≈ 0.716 µM)
- MIC90 (Aspergillus ustus): > 8 mg/L
- MIC50 (Pichia kudriavzevii): 0.25 mg/L (≈ 0.716 µM)
- MIC90 (Pichia kudriavzevii): 0.5 mg/L (≈ 1.43 µM)
- MIC50 (Aspergillus versicolor): 1 mg/L (≈ 2.86 µM)
- MIC90 (Aspergillus versicolor): 2 mg/L (≈ 5.73 µM)
- MIC50 (Aspergillus nidulans): 0.25 mg/L (≈ 0.716 µM)
- MIC90 (Aspergillus nidulans): 1 mg/L (≈ 2.86 µM)
- MIC50 (Trichosporon inkin): 0.06 mg/L (≈ 0.172 µM)
- MIC90 (Trichosporon inkin): 0.12 mg/L (≈ 0.344 µM)
- MIC50 (Hortaea werneckii): 0.06 mg/L (≈ 0.172 µM)
- MIC90 (Hortaea werneckii): > 8 mg/L
- MIC50 (Debaryomyces hansenii): 0.12 mg/L (≈ 0.344 µM)
- MIC90 (Debaryomyces hansenii): > 8 mg/L
- MIC50 (Fusarium solani): > 8 mg/L
- MIC90 (Fusarium solani): 4 mg/L (≈ 11.5 µM)
- MIC50 (Lomentospora prolificans): > 8 mg/L
- MIC90 (Lomentospora prolificans): > 8 mg/L
- MIC50 [7]: 4 mg/L (≈ 11.5 µM)
- MIC90 [7]: > 8 mg/L
- MIC50 (Trichosporon ovoides): 0.5 mg/L (≈ 1.43 µM)
- MIC90 (Trichosporon ovoides): > 8 mg/L
- MIC50 (Phialemonium curvatum): 4 mg/L (≈ 11.5 µM)
- MIC90 (Phialemonium curvatum): > 8 mg/L
- MIC50 (Saksenaea vasiformis): > 8 mg/L
- MIC90 (Saksenaea vasiformis): > 8 mg/L
- MIC50 (Rhodotorula glutinis): 0.5 mg/L (≈ 1.43 µM)
- MIC90 (Rhodotorula glutinis): > 8 mg/L
- MIC50 (Exophiala jeanselmei): 0.06 mg/L (≈ 0.172 µM)
- MIC90 (Exophiala jeanselmei): > 8 mg/L
- MIC50 (Fusarium oxysporum): 4 mg/L (≈ 11.5 µM)
- MIC90 (Fusarium oxysporum): > 8 mg/L
- MIC50 (Neurospora sitophila): 4 mg/L (≈ 11.5 µM)
- MIC90 (Neurospora sitophila): > 8 mg/L
- MIC50 [8]: 0.12 mg/L (≈ 0.344 µM)
- MIC90 [8]: 0.5 mg/L (≈ 1.43 µM)
- MIC50 (Aureobasidium pullulans): 0.06 mg/L (≈ 0.172 µM)
- MIC90 (Aureobasidium pullulans): > 8 mg/L
- MIC50 (Rhodotorula mucilaginosa): 4 mg/L (≈ 11.5 µM)
- MIC90 (Rhodotorula mucilaginosa): > 8 mg/L
- MIC50 (Cladosporium): 0.06 mg/L (≈ 0.172 µM)
- MIC90 (Cladosporium): > 8 mg/L
- MIC50 (Candida metapsilosis): 0.12 mg/L (≈ 0.344 µM)
- MIC90 (Candida metapsilosis): > 8 mg/L
